Where two headings read alike, the source gives them in different places.
Assays:
XO = details: cited from earlier work
[1] = target: T1, XO (isolated from bovine milk) (Bos taurus, UniProt P80457); experiment: Fluorescence titrations; type: binding; details: for Kd: binding constant K
Method in brief: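 Intrinsic fluorescence of bovine milk XO (0.16 U mL−1) titrated with test compound at 0–26.7 μM, at 298, 304 and 310 K. Excitation 280 nm, emission 300–500 nm, slit 5.0 nm. Mixtures equilibrated 30 min before reading. Compound-only control at each concentration; PBS blank for background correction. Final DMSO below 1%.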

[2] = target: T1, XO (isolated from bovine milk); experiment: Fourier translation infrared spectroscopy, secondary structure of XO; details: XO 0.5 U mL^−1 with AUR
Method in brief: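 FT-IR of bovine milk XO (0.5 U mL−1), alone and with test compound (200 μM), at room temperature. Spectra collected over 1800–1400 cm−1 at 4 cm−1 resolution, 128 scans co-added, background subtracted. Secondary-structure fractions quantified by split-peak fitting of the amide I band (1600–1700 cm−1).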

[3] = target: T1, XO (isolated from bovine milk); experiment: XO inhibition assay; type: biochemical
[4] = target: T1, XO (isolated from bovine milk); experiment: Enzyme kinetic studies; type: biochemical
Method in brief: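 Bovine milk XO. Reversibility: xanthine held at 0.25 mM, XO varied 0.03–0.15 U mL−1 (five levels), test compound at 0, 10, 20 and 30 μM, velocity plotted against [XO]. Inhibition type: XO 0.025 U mL−1, xanthine 0.0625–0.1875 mM, same compound levels. Lineweaver–Burk double-reciprocal analysis, with linear secondary replots of slope and Y-intercept against [compound].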

[5] = 298, 304 and 310 K (taken as constant)

T1 sequence (P80457 whole entry): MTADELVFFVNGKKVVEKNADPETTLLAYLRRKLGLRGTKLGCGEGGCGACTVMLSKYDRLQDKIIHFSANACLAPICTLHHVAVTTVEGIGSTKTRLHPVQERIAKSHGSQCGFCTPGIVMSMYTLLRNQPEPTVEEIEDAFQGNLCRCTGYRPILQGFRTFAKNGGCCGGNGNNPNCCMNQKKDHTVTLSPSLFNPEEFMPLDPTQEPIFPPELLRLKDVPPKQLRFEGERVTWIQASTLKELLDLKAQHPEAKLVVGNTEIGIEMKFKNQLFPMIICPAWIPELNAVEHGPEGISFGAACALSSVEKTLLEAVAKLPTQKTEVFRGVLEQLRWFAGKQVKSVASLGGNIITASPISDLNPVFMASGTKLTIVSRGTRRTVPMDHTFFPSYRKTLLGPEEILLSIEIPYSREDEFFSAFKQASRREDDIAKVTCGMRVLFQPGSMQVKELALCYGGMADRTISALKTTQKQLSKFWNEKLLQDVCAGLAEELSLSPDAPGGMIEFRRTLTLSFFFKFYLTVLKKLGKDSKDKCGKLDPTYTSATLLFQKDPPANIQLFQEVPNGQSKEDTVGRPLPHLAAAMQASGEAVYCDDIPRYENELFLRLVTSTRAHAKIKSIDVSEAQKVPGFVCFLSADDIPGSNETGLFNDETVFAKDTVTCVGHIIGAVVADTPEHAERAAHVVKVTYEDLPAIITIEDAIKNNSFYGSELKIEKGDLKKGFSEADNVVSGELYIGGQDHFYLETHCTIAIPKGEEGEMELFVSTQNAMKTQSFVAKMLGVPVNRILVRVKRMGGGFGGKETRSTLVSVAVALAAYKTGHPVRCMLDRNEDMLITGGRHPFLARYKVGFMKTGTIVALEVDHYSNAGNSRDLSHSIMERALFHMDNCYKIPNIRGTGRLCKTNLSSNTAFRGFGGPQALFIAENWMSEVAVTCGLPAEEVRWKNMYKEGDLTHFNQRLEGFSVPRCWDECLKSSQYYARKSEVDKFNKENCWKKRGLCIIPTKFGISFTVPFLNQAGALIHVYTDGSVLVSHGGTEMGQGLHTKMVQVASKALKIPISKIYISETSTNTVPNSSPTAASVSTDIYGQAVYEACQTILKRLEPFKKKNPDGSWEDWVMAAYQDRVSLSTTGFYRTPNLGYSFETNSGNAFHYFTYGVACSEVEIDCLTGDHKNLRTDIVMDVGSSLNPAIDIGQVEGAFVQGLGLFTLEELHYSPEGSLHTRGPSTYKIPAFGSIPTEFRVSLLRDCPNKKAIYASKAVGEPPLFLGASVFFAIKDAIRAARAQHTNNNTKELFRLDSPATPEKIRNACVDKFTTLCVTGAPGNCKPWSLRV

For O=C1/C(=C/c2ccc(O)c(O)c2)Oc2cc(O)ccc21 [sulfuretin], the IC50 (XO; ref 24 (Muzychka et al.)) is given as 3.1 ± 0.38 µM.
For O=c1c(O)c(-c2ccc(O)c(O)c2)oc2cc(O)cc(O)c12 [Quercetin, quercetin], the inhibition type (XO) is given as “mixed-type” and the IC50 (XO; ref 18 (Zhang et al.)) is given as 2.74 ± 0.04 µM.
With O=C1/C(=C/c2ccc(O)c(O)c2)Oc2cc(O)cc(O)c21 [AUR, Aureusidin] the fluorescence quenching mechanism [1] was “static quenching process”, the ΔH [1, 5] was 3.1 kcal/mol and the ΔS [1, 5] was 121.95 J mol^−1 K^−1. For the same compound, the “lg K” value ([1]; 298 K) was 4.096, the “number of binding sites n” value ([1]; 298 K) was 0.977 and the “quenching constant Ksv” value ([1]; 298 K) was 16190 L/mol. For the same compound, the “lg K” value ([1]; 304 K) was 4.155, the “number of binding sites n” value ([1]; 304 K) was 0.993 and the “quenching constant Ksv” value ([1]; 304 K) was 15450 L/mol. For the same compound, the ΔG ([1]; 304 K) was -8.858 kcal/mol, the “lg K” value ([1]; 310 K) was 4.184 and the “number of binding sites n” value ([1]; 310 K) was 1.006. For the same compound, the “quenching constant Ksv” value ([1]; 310 K) was 14370 L/mol, the ΔG ([1]; 310 K) was -9.032 kcal/mol and the Kd ([1]; 298 K) was 80.2 µM. For the same compound, the Kd ([1]; 304 K) was 70 µM, the Kd ([1]; 310 K) was 65.4 µM and the “β-Sheet content of XO” value ([2]; free XO 17.50) was 12.07%. For the same compound, the “β-Turn content of XO” value ([2]; free XO 40.37) was 23.31%, the “α-Helix and random structure content of XO” value ([2]; free XO 42.13) was 64.62% and the IC50 [3] was 7.62 ± 0.401 µM. For the same compound, the Ki [4] was 1.8 µM, the “ratio (α) of Kis to Ki” value [4] was 0.31 and the inhibition type ([4]; Lineweaver–Burk plot, XO 0.025 U mL^−1, AUR 0–30 μM) was “mixed-type (competitive and noncompetitive)”. For the same compound, the “uncompetitive inhibition constant (Kis)” value ([4]; binding to XO–xanthine complex) was 0.56 µM and the inhibition reversibility ([4]; plots of v vs [XO], AUR 0–30 μM, xanthine 0.25 mM) was “reversible”.

From publication PMC9827282 (RSC Advances, 2023)
